VIM-2 inh: blocks Pseudomonas aeruginosa VIM-2 metallo-beta-lactamase; purified VIM-2, nitrocefin hydrolysis, epi-absorbance fluorescence; inhibition, % at 5.6 µM; 0.89% of 290,000 active;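 active = inhibition above the mean of all tested compounds plus 3 SD, cutoff set per screening run, cut at about 7.5% in these data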;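 note: red hydrolysis product quenches plate fluorescence so inhibitors raise well fluorescence; 0% = enzyme with DMSO and 100% = DMSO without enzyme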
NALP3 yeast inh: NALP3 inhibition in yeast; inhibition, % at 10 µM; 0.39% of 330,000 active; Yeast reconstituted NLRP3/ASC/caspase-1, beta-gal luminescence, 24 h;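 active = inhibition of 50% or more; inactive = inhibition below 50%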;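 note: plate controls were induced DMSO wells for no effect and uninduced yeast grown without galactose for full effect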
NALP1 inh: blocks the NALP1 inflammasome reconstituted in yeast. S. cerevisiae NALP1/ASC/caspase-1 growth, X-gal OD620, 72 h. inhibition, % at 10 µM. 0.61% of 280,000 active. AID 2071; in the data active = inhibition mostly above about 24%, no sharp cut-off; inactive = mostly below about 32%
IMP-1 inhibitor: inhibitors of Pseudomonas aeruginosa IMP-1 metallo-beta-lactamase | inhibition, % at 5.6 µM | 0.45% of 290,000 active | AID 1556 | purified IMP-1, nitrocefin hydrolysis, epi-absorbance fluorescence;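 active = inhibition above the mean plus 3 SD of all compounds in the same screening run, cut at about 4.5% in these data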;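 note: 0% = IMP-1 with DMSO and 100% = DMSO wells lacking enzyme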
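System: purified IMP-1; amount: IMP-1 0.2 nM before substrate addition; compound: single dose, 5.6 µM; times: 25 °C, 15 min preincubation, 25 min reaction; signal: Epi-absorbance via hydrolysed-nitrocefin quenching of white-plate fluorescence, 480/530 nm, EDTA stop; benchmarks: DMSO with and without IMP-1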
Mot1-301 SUMO: SUMOylation pathway inhibition by Mot1-301 growth rescue; S. cerevisiae Mot1-301 growth rescue, ATP luminescence, 38.5C; percent above DMSO median, 100 means doubled; growth rescue, % at 18.8 µM; 1% of 320,000 active; AID 2716;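 active = every valid replicate shows activation above 250% relative to neutral control wells; inactive = the rest, any valid replicate at or below 250%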;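 note: OY570 slx delta 5 strain wells were the positive control but not used for scaling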
PolyA inh: inhibitors of polyadenylation in S. cerevisiae; S. cerevisiae SKY197-pL101 polyadenylation reporter, beta-gal luminescence; efflux-impaired pdr1/pdr3 knockout yeast; score 100 = 6 SD above DMSO; activity score, % at 12 µM; AID 1875; 0.02% of 300,000 active;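 active = lowest replicate activity score at least 50, where 100 means six control SD above control mean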;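 note: yeast exposed to compound for 9 h at 30 °C; higher score means more reporter readthrough which indicates perturbed polyadenylation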
NALP3 yeast conf: confirmation of NALP3 inhibitors in yeast; AID 435006; inhibition, % at 10 µM; 81% of 1,300 active; yeast expressing human NALP3, luminescence; shares compounds with NALP3 yeast inh; in the data active = inhibition above about 48%
Casp1 ASC ctr: counter-screen for NALP3 inhibitors: yeast caspase-1-ASC; shares compounds with NALP3 yeast inh; yeast expressing Caspase-1-ASC, luminescence counter screen; inhibition, % at 10 µM; 66% of 1,000 active
NALP3 yeast rt: yeast NALP3 inhibition, confirmed on retest. AID 488794. inhibition, % at 10 µM. yeast expressing human NALP3, luminescence read-out. 53% of 1,000 active. shares compounds with NALP3 yeast inh
An asterisk follows results filed as active; i = inactive; . = not tested or not shown. A selection: hits, their analogues and other compounds. The true share with any hit is near 2.9%. Cut-off read from the data, not from the text of the source, unless noted: active = inhibition above about 50%; inactive = the rest.

SMILES | VIM-2 inh | NALP3 yeast inh | NALP1 inh | IMP-1 inhibitor | Mot1-301 SUMO | PolyA inh | NALP3 yeast conf | Casp1 ASC ctr | NALP3 yeast rt
COc1ccc(N2CCN(CC(=O)Nc3ccccc3C(=O)NCc3ccccc3)CC2)cc1 | . | 11 | . | . | . | . | . | . | .
O=C(Nc1ccc(Br)cn1)c1cccc2ccccc12 | . | 52* | . | . | 16 | -14 | 21 | . | .
COc1ccc(-c2oc3cc(O)c(OC)c(O)c3c(=O)c2OC)cc1 | . | 17 | -16 | . | -4 | -13 | . | . | .
O=C1Nc2ccccc2S/C1=C/c1cccs1 | -2 | 65* | . | -4 | 12 | -21 | -1 | . | .
CN(C(=O)C1CCCCC1)C1(C)CCS(=O)(=O)C1 (stereo unspecified) | . | 13 | . | . | 6 | 9 | . | . | .
c1ccc(-c2ccc(-c3nc(-c4ccccn4)no3)cc2)cc1 | -3 | 53* | 15 | -4 | -70 | -47 | 50* | 47 | 37
CCOc1ccc(S(=O)(=O)Nc2ccc(C(=O)NCc3ccncc3)cc2)cc1 | . | 2 | . | . | -29 | . | . | . | .
O=C(NC(=S)Nc1cccc(Cl)c1N1CCCCC1)c1ccco1 | -2 | -2 | 4 | -2 | 0 | -29 | . | . | .
O=C(Nc1ccccc1C(F)(F)F)c1ncn[nH]1 | -5 | 2 | . | -4 | -8 | 2 | . | . | .
CCC(C)(C)n1nnnc1C(c1cccnc1)N1CCCc2ccccc21 (stereo unspecified) | -3 | -1 | 7 | -2 | 110 | -7 | . | . | .
COc1ccc(C(=O)NC(=S)NNC(=O)c2cccc(C)c2)cc1 | . | 51* | . | . | -21 | -6 | 48 | 49 | 48
O=C1c2ccsc2SCCN1Cc1ccccc1Cl | -1 | 51* | 5 | 1 | -7 | -1 | 57* | 44 | 47
COc1cc(C(=O)NC(C)c2cccc3ccccc23)cc(OC)c1OC (stereo unspecified) | -2 | 15 | -3 | -4 | 13 | -2 | . | . | .
Cc1ccc(Nc2c([N+](=O)[O-])ccc3c2=NC2(CCCCC2)N=3)cc1 | -1 | 52* | -10 | -3 | -25 | -74 | 56* | . | .
Cn1c(SCc2nc(-c3ccc(Cl)cc3)no2)nnc1-c1ccco1 | 5 | 53* | -6 | -3 | i | -11 | 66* | 49 | 37
COc1ccc(N2CC(C(=O)OCC(=O)Nc3cccc(C)c3)CC2=O)cc1 (stereo unspecified) | -1 | 1 | 9 | -1 | 28 | -8 | . | . | .
O=C(NCCCCc1ccccc1)c1ccccc1F | 0 | 54* | 22 | 3 | -5 | -12 | 62* | 53* | 44
O=C(CSc1nc2nn(-c3ccccc3)c(=O)c-2c2n1CCCCC2)NCCc1ccccc1 | -2 | 28 | -8 | -2 | 1 | -2 | . | . | .
Cn1c2c(c(=O)n(C)c1=O)C(C(F)(F)F)(C(F)(F)F)N=C(c1ccc(Cl)cc1)N2 | 0 | 54* | 6 | -2 | -6 | -14 | 92* | 77* | 88*
Cc1ccc(-c2nnn(CC(=O)N(CC(=O)NC(C)C)c3cnc4ccccc4c3)n2)o1 | -3 | 9 | 6 | -2 | -15 | 4 | . | . | .
C=C(CC[C@@H](O)C(C)(C)O)[C@H]1CC[C@]2(C)[C@@H]1CCC1[C@@]3(C)CCC(=O)C(C)(C)C3CC[C@]12C (stereo partly specified) | . | 54* | . | . | 117 | . | 46 | 52* | 37
COc1ccccc1C(=O)NCCC(=O)NCCCSc1ccccc1 | . | 22 | . | . | 185 | -20 | . | . | .
Cc1cc(C)cc(C(=O)Nc2nc3ccccc3[nH]2)c1 | -2 | 52* | 23 | -4 | 16 | -6 | 52* | 61* | 47
CCOc1nc(-c2ccccc2)ncc1Oc1ccccc1 | . | -5 | . | . | -12 | 0 | . | . | .
CCn1c(COc2ccc(C)cc2)nnc1SCc1ccc(C#N)cc1 | -1 | 61* | 15 | -2 | -15 | -7 | 71* | 54* | 39
SMILES | VIM-2 inh | NALP3 yeast inh | NALP1 inh | IMP-1 inhibitor | Mot1-301 SUMO | PolyA inh | NALP3 yeast conf | Casp1 ASC ctr | NALP3 yeast rt
COc1ccc2[nH]c(=O)c(-c3nnn(-c4ccc(Cl)c(Cl)c4)n3)cc2c1 | . | 12 | . | . | 235 | 17 | . | . | .
Cn1ncc2c(Nc3ccc(-c4ccccc4)cc3)ncnc21 | -1 | 51* | 19 | -2 | 53 | -45 | 52* | 60* | 54*
O=C(NNC(=O)c1ccccc1F)c1cccc(S(=O)(=O)N2CCc3ccccc32)c1 | . | 19 | . | . | 11 | . | . | . | .
Cc1sc(NC(=O)CSc2nnc(-c3ccccc3)o2)c(C#N)c1C | 1 | 8 | 2 | -1 | -12 | 2 | . | . | .
COc1cc(C)ccc1OCCOc1ccccc1Cl | 0 | 51* | 18 | -2 | -1 | -17 | 49* | 50 | 37
CCCCCCCCCCCCCCCC[N+](C)(C)CC | . | 65* | . | . | 48 | -2 | 64* | 62* | 68*
O=C(CN1CCCCC1)N1c2ccccc2CCc2ccccc21 | -3 | 4 | 2 | -4 | 7 | 7 | . | . | .
CC(=O)Nc1ccc(S(=O)(=O)N2CCN(Cc3cccc([N+](=O)[O-])c3)CC2)cc1 | -2 | 0 | -4 | -3 | -18 | 1 | . | . | .
CCCn1c(=S)[nH]c2cc(C(=O)N(CCO)Cc3ccccc3)ccc2c1=O | -5 | 18 | -30 | -5 | 259 | -12 | . | . | .
CCOc1ccc(C(=O)c2ccc([N+](=O)[O-])cc2Cl)cc1 | 0 | 32 | 11 | 0 | 46 | -11 | . | . | .
COc1ccc(-n2c(-c3ccc(Cl)cc3)c[nH]c2=S)cc1 | -4 | 57* | -19 | -3 | 33 | -2 | 80* | 51* | 38
CC1CC(C)(C)NC(=S)N1CCC(=O)NCc1ccc(Cl)cc1 (stereo unspecified) | -3 | 17 | -13 | -1 | 12 | -10 | . | . | .
Cc1ccc(-c2csc(NC(=O)c3ccc(Br)cc3)c2C(=O)O)cc1 | -2 | 91* | 61* | -1 | 6 | -2 | 96* | 95* | 88*
CC1CCN(CCCCOc2ccc(Br)cc2)CC1 | -3 | 17 | 12 | -3 | 161 | -3 | . | . | .
Cc1ccccc1/C=C1\C(=O)Nc2ccc(F)cc21 | -2 | 33 | 34 | -2 | -21 | -4 | . | . | .
O=C(NC(=S)NNC(=O)c1ccccc1O)c1ccccc1 | 3 | 46 | 3 | -2 | 12 | -4 | . | . | .
O=C(CCC(=O)N1CCN(S(=O)(=O)c2ccccc2Cl)CC1)c1ccccc1 | . | 18 | . | . | . | . | . | . | .
Nc1c(Cl)nc(-c2ccccc2)nc1Cl | -1 | -1 | 3 | -3 | 5 | -9 | . | . | .
COc1ccc(/C=C/C(=O)Nc2ccc3c(c2)CCC3)cc1OC | -7 | 59* | 51 | -3 | 16 | -7 | 26 | . | .
O=C1CCCN1CC(=O)N1CCCC(Nc2cccc(F)c2)C1 (stereo unspecified) | 1 | 6 | 13 | -4 | -3 | 20 | . | . | .

Screens deposited in PubChem BioAssay by several laboratories.
